ChEMBL document CHEMBL4346672, “Antimicrobial and KPC/AmpC inhibitory activity of functionalized benzosiloxaboroles” (Eur J Med Chem, 2019)
Converted amounts (≈) assume the structure as drawn. The source made the active and inactive calls. The rule behind the calls is not given here.

Key:
[1] = system: Staphylococcus aureus; experiment: Antibacterial activity against Staphylococcus aureus ATCC 6538P assessed as diameter of zone inhibition measured after 18 hrs by CLSI disc diffusion method; type: functional
Method in brief: (§1)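 Disc diffusion on Mueller-Hinton II agar. Compounds dissolved in DMSO. Strains stored at -80 °C and subcultured twice on tryptic soy agar before testing. Inhibition zones read after 35 °C, 18 h.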

[2] = system: Pseudomonas aeruginosa; experiment: Antibacterial activity against Pseudomonas aeruginosa ATCC 27853 measured after 18 hrs by CLSI broth dilution method; type: functional; conditions: ATCC 27853, 18 h
Method in brief: (§2)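 Broth MIC in Mueller-Hinton II broth following CLSI, compounds dissolved in DMSO. Strains subcultured twice on tryptic soy agar before testing. Growth read after 35 °C, 18 h.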

[3] = Dissociation constant, pKa1 of compound in 0.1 M NaOH by potentiometric analysis; type: physicochemical
[4] = system: Meyerozyma guilliermondii; experiment: Antifungal activity against Candida guilliermondii IBA 155 assessed as decrease in fungal cell growth at 0.78 to 12.5 mg/L incubated for 24 hrs by CLSI broth dilution method; type: functional; conditions: IBA 155, 24 h
Method in brief: (§3)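 Yeast broth dilution in RPMI 1640 with 2% glucose, compounds in DMSO. Yeasts pre-grown on Sabouraud dextrose agar. Growth read after 35 °C, 24 h.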

[5] = system: Pichia kudriavzevii; experiment: Antifungal activity against Candida krusei ATCC 6258 assessed as decrease in fungal cell growth at 0.78 to 12.5 mg/L incubated for 24 hrs by CLSI broth dilution method; type: functional; conditions: ATCC 6258, 24 h; method in brief: as §3
[6] = system: Saccharomyces cerevisiae; experiment: Antifungal activity against Saccharomyces cerevisiae ATCC 9763 assessed as decrease in fungal cell growth at 0.78 to 12.5 mg/L incubated for 24 hrs by CLSI broth dilution method; type: functional; conditions: ATCC 9763, 24 h
Method in brief: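 Yeast strain subcultured on Sabouraud dextrose agar for 24–48 h at 30 °C before testing. Compounds dissolved in DMSO.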

[7] = system: Candida albicans; experiment: Antifungal activity against Candida albicans ATCC 90028 assessed as diameter of zone inhibition incubated for 24 hrs by CLSI disc diffusion method; type: functional
Method in brief: (§4)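 Yeast disc diffusion on Mueller-Hinton agar supplemented with 2% glucose and 0.5 mg/L methylene blue. Compounds in DMSO. Yeasts subcultured on Sabouraud dextrose agar before testing. Zones read after 35 °C, 24 h.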

[8] = system: Candida parapsilosis; experiment: Antifungal activity against Candida parapsilosis ATCC 22019 assessed as diameter of zone inhibition incubated for 24 hrs by CLSI disc diffusion method; type: functional; method in brief: as §4
[9] = system: Candida tropicalis; experiment: Antifungal activity against Candida tropicalis IBA 171 assessed as diameter of zone inhibition incubated for 24 hrs by CLSI disc diffusion method; type: functional; method in brief: as §4
[10] = system: Meyerozyma guilliermondii; experiment: Antifungal activity against Candida guilliermondii IBA 155 assessed as diameter of zone inhibition incubated for 24 hrs by CLSI disc diffusion method; type: functional; method in brief: as §4
[11] = system: Pichia kudriavzevii; experiment: Antifungal activity against Candida krusei ATCC 6258 assessed as diameter of zone inhibition incubated for 24 hrs by CLSI disc diffusion method; type: functional; method in brief: as §4
[12] = system: Staphylococcus aureus; experiment: Antibacterial activity against Staphylococcus aureus ATCC 6538P measured after 18 hrs by CLSI broth dilution method; type: functional; method in brief: as §2
[13] = system: Staphylococcus epidermidis; experiment: Antibacterial activity against Staphylococcus epidermidis ATCC 12228 measured after 18 hrs by CLSI broth dilution method; type: functional; conditions: ATCC 12228, 18 h; method in brief: as §2
[14] = system: Enterococcus faecalis; experiment: Antibacterial activity against Enterococcus faecalis ATCC 29212 measured after 18 hrs by CLSI broth dilution method; type: functional; conditions: ATCC 29212, 18 h; method in brief: as §2
[15] = system: Staphylococcus epidermidis; experiment: Antibacterial activity against Staphylococcus epidermidis ATCC 12228 assessed as diameter of zone inhibition measured after 18 hrs by CLSI disc diffusion method; type: functional; method in brief: as §1
[16] = system: Enterococcus faecium; experiment: Antibacterial activity against Enterococcus faecium ATCC 6057 assessed as diameter of zone inhibition measured after 18 hrs by CLSI disc diffusion method; type: functional; method in brief: as §1
[17] = system: Bacillus subtilis; experiment: Antibacterial activity against Bacillus subtilis ATCC 6633 assessed as diameter of zone inhibition measured after 18 hrs by CLSI disc diffusion method; type: functional; method in brief: as §1
[18] = system: Escherichia coli; experiment: Antibacterial activity against Escherichia coli ATCC 25922 measured after 18 hrs by CLSI broth dilution method; type: functional; conditions: ATCC 25922, 18 h; method in brief: as §2
[19] = system: Klebsiella pneumoniae; experiment: Antibacterial activity against Klebsiella pneumoniae ATCC 13883 measured after 18 hrs by CLSI broth dilution method; type: functional; conditions: ATCC 13883, 18 h; method in brief: as §2
[20] = system: Proteus mirabilis; experiment: Antibacterial activity against Proteus mirabilis ATCC 12453 measured after 18 hrs by CLSI broth dilution method; type: functional; conditions: ATCC 12453, 18 h; method in brief: as §2
[21] = system: Acinetobacter baumannii; experiment: Antibacterial activity against Acinetobacter baumannii ATCC 19606 measured after 18 hrs by CLSI broth dilution method; type: functional; conditions: ATCC 19606, 18 h; method in brief: as §2
[22] = system: Escherichia coli; experiment: Antibacterial activity against Escherichia coli ATCC 25922 assessed as diameter of zone inhibition measured after 18 hrs by CLSI disc diffusion method; type: functional; method in brief: as §1
[23] = system: Enterobacter cloacae; experiment: Antibacterial activity against Enterobacter cloacae DSM 6234 assessed as diameter of zone inhibition measured after 18 hrs by CLSI disc diffusion method; type: functional; method in brief: as §1
[24] = system: Pseudomonas aeruginosa; experiment: Antibacterial activity against Pseudomonas aeruginosa ATCC 27853 assessed as diameter of zone inhibition measured after 18 hrs by CLSI disc diffusion method; type: functional, organism-based; method in brief: as §1
[25] = system: Acinetobacter baumannii; experiment: Antibacterial activity against Acinetobacter baumannii ATCC 19606 assessed as diameter of zone inhibition measured after 18 hrs by CLSI disc diffusion method; type: functional; method in brief: as §1
[26] = system: Burkholderia cepacia; experiment: Antibacterial activity against Burkholderia cepacia ATCC 25416 assessed as diameter of zone inhibition measured after 18 hrs by CLSI disc diffusion method; type: functional; method in brief: as §1
[27] = system: Bordetella bronchiseptica; experiment: Antibacterial activity against Bordetella bronchiseptica ATCC 4617 assessed as diameter of zone inhibition measured after 18 hrs by CLSI disc diffusion method; type: functional; method in brief: as §1
[28] = system: Escherichia coli; experiment: Antibacterial activity against Escherichia coli ATCC 25922 assessed as fold reduction of MIC in presence of efflux pump inhibitor PAbetaN incubated for 18 hrs by CLSI broth microdilution method; type: functional
Method in brief: (§5)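 MICs determined with and without PAβN at 50 mg/L in Mueller-Hinton broth containing 1 mM MgSO₄. 2-fold serial dilutions per CLSI. Fold change taken from the paired MICs after 35 °C, 18 h.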

[29] = system: Klebsiella pneumoniae; experiment: Antibacterial activity against Klebsiella pneumoniae ATCC 13883 assessed as fold reduction of MIC in presence of efflux pump inhibitor PAbetaN incubated for 18 hrs by broth microdilution method; type: functional; method in brief: as §5
[30] = system: Proteus mirabilis; experiment: Antibacterial activity against Proteus mirabilis ATCC 12453 assessed as fold reduction of MIC in presence of efflux pump inhibitor PAbetaN incubated for 18 hrs by broth microdilution method; type: functional; method in brief: as §5
[31] = system: Enterobacter cloacae; experiment: Antibacterial activity against Enterobacter cloacae DSM 6234 assessed as fold reduction of MIC in presence of efflux pump inhibitor PAbetaN incubated for 18 hrs by broth microdilution method; type: functional; method in brief: as §5
[32] = system: Serratia marcescens; experiment: Antibacterial activity against Serratia marcescens ATCC 13880 assessed as fold reduction of MIC in presence of efflux pump inhibitor PAbetaN incubated for 18 hrs by broth microdilution method; type: functional; method in brief: as §5
[33] = system: Acinetobacter baumannii; experiment: Antibacterial activity against Acinetobacter baumannii ATCC 19606 assessed as fold reduction of MIC in presence of efflux pump inhibitor PAbetaN incubated for 18 hrs by broth microdilution method; type: functional; method in brief: as §5
[34] = system: Serratia marcescens; conditions: ATCC 13880

| Structure (SMILES) | diameter of the inhibition zone (DIZ) [1] [mm] | MIC [2] [µg/mL] | pKa [3] | MIC [4] [µg/mL] | MIC [5] [µg/mL] | MIC [6] [µg/mL] | diameter of the inhibition zone (DIZ) [7] | diameter of the inhibition zone (DIZ) [8] | diameter of the inhibition zone (DIZ) [9] | diameter of the inhibition zone (DIZ) [10] | diameter of the inhibition zone (DIZ) [11] | MIC [12] [µg/mL] | MIC [13] [µg/mL] | MIC [14] [µg/mL] | diameter of the inhibition zone (DIZ) [15] [mm] | diameter of the inhibition zone (DIZ) [16] [mm] | diameter of the inhibition zone (DIZ) [17] [mm] | MIC [18] [µg/mL] | MIC [19] [µg/mL] | MIC [20] [µg/mL] | also measured |
| --- | --- | --- | --- | --- | --- | --- | --- | --- | --- | --- | --- | --- | --- | --- | --- | --- | --- | --- | --- | --- | --- |
| C[Si]1(C)OB(O)c2c(F)c(F)c(F)c(F)c21 | 17 | > 400 | 4.7 | 50 (≈ 200 µM) | 200 (≈ 800 µM) | 25 (≈ 100 µM) | 15 mm | 21 mm | 13 mm | 14 mm | 13 mm | 25 (≈ 100 µM) | 100 (≈ 400 µM) | 200 (≈ 800 µM) | 17 | 11 | 20 | > 400 | > 400 | 400 (≈ 1600 µM) | MIC [21]: 400 µg/mL (≈ 1600 µM); diameter of the inhibition zone (DIZ) [22]: 18 mm; diameter of the inhibition zone (DIZ) [23]: inactive; diameter of the inhibition zone (DIZ) [24]: inactive; diameter of the inhibition zone (DIZ) [25]: 12 mm; diameter of the inhibition zone (DIZ) [26]: inactive; diameter of the inhibition zone (DIZ) [27]: 15 mm; fold change (FC) [28]: 32; fold change (FC) [29]: 16; fold change (FC) [30]: 2; fold change (FC) [31]: 32; fold change (FC) [32]: 4; fold change (FC) [33]: 4; DIZ [34]: inactive |
| C[Si]1(C)OB(O)c2ccc(F)c(F)c21 | 32 | > 400 | 6.1 | 3.12 (≈ 14.6 µM) | 100 (≈ 467 µM) | 12.5 (≈ 58.4 µM) | 15 mm | 11 mm | 12 mm | 30 mm | 17 mm | 25 (≈ 117 µM) | 50 (≈ 234 µM) | 100 (≈ 467 µM) | 33 | 18 | 28 | > 400 | > 400 | > 400 | MIC [21]: 200 µg/mL (≈ 934 µM); diameter of the inhibition zone (DIZ) [22]: inactive; diameter of the inhibition zone (DIZ) [23]: inactive; diameter of the inhibition zone (DIZ) [24]: inactive; diameter of the inhibition zone (DIZ) [25]: inactive; diameter of the inhibition zone (DIZ) [26]: inactive; diameter of the inhibition zone (DIZ) [27]: inactive; fold change (FC) [28]: 32; fold change (FC) [29]: 16; fold change (FC) [30]: 2; fold change (FC) [31]: 32; fold change (FC) [32]: 8; fold change (FC) [33]: 4; DIZ [34]: inactive |
| C[Si]1(C)OB(O)c2ccc(B(O)O)cc21 | 14 | > 400 | 7.7 | > 400 | 400 (≈ 1800 µM) | 100 (≈ 451 µM) | inactive | inactive | inactive | inactive | inactive | 200 (≈ 901 µM) | 50 (≈ 225 µM) | 200 (≈ 901 µM) | 32 | 12 | 19 | > 400 | > 400 | > 400 | MIC [21]: > 400 µg/mL; diameter of the inhibition zone (DIZ) [22]: inactive; diameter of the inhibition zone (DIZ) [23]: inactive; diameter of the inhibition zone (DIZ) [24]: inactive; diameter of the inhibition zone (DIZ) [25]: inactive; diameter of the inhibition zone (DIZ) [26]: inactive; diameter of the inhibition zone (DIZ) [27]: inactive; fold change (FC) [28]: 8; fold change (FC) [29]: 4; fold change (FC) [30]: 4; fold change (FC) [31]: 16; fold change (FC) [32]: 2; fold change (FC) [33]: 2; DIZ [34]: inactive |
